Measurements pooled from the literature.
Compare with care: the assays were run in different laboratories.
Target: Cytochrome P450 2D6 (CYP2D6, Homo sapiens, UniProt P10635)
Effect on: enzyme activity
Mode: inhibitor

Structure (SMILES)	test	test system	setting	quantity	result
Nc1nc(N)c2nc(CNc3cccc4ccccc34)cnc2n1	luciferase			IC50	0.832 µM
C[C@H]1CN(c2n[nH]c3nc(N[C@H]4CC[C@H](NS(=O)(=O)CCC(F)(F)F)CC4)ncc23)CCO1				IC50	> 100 µM
Cc1cc(C)c2c(c1)[C@@H](N(Cc1cc(C(F)(F)F)cc(C(F)(F)F)c1)c1nnn(C)n1)CCCN2C[C@H]1CC[C@H](C(=O)O)CC1		human, liver microsomes	pH 7.4	Ki	2.1 µM
CC1=CC(=O)C(C(C)C)=CC1=O	fluorescence		pH 7.4	IC50	282 µM
Cc1ccc2nc(-c3ccccc3)c(CNc3ccc(F)cc3)n2c1				IC50	2.3 µM
COc1ccc2c(Cc3ccccc3F)c3[n+](cc2c1OC)CCc1cc2c(cc1-3)OCO2				IC50	0.2 µM
Nc1nc(N)c2nc(C(=O)NCc3ccccc3)cnc2n1	luciferase			IC50	0.204 µM
Fc1ccc(Nc2c(-c3ccccn3)nc3ccc(C4CC4)cn23)cc1				IC50	1.5 µM
Cc1coc([C@H]2C[C@H]3[C@@H](C)SC(N)=N[C@@]3(c3ccc(F)cc3F)CO2)n1		human, liver microsomes	pH 7.4	IC50	> 30 µM
NS(=O)(=O)NCCNc1nonc1C(=NO)Nc1ccc(F)c(Br)c1	fluorescence			IC50	> 10 µM
Cc1coc([C@H]2C[C@H]3[C@@H](CF)SC(N)=N[C@@]3(c3ccc(F)cc3F)CO2)n1		human, liver microsomes	pH 7.4	IC50	> 30 µM
C[C@@H](c1ccc2nccn2c1)n1nnc2ncc(-c3cnn(C)c3)nc21		human, liver microsomes	pH 7.4	IC50	24 µM
